From ChEMBL document CHEMBL1136118, “N- and C-terminal modifications of negamycin” (Bioorg Med Chem Lett, 2003)
Converted amounts (≈) assume the structure as drawn.

Columns and labels:
Type in all cases: functional
Enterobacter cloacae = test: In vitro antibacterial activity against Enterobacter cloacae ATCC 35030
Outline: (§1)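 Broth microdilution MIC in Mueller–Hinton broth supplemented with 50% human serum; inoculum 5 × 10⁵ cfu/mL. MG1655 tolC is an efflux pump mutant.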

Escherichia coli [1] = test: In vitro antibacterial activity against Escherichia coli MG1655 tolC; outline: as §1
Escherichia coli [2] = test: Inhibitory activity against protein synthesis of Escherichia coli S30 by cell-free transcription/translation coupled assay
Outline: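 Coupled transcription/translation in E. coli S30 extract with pGEMbgal DNA template; compounds preincubated with reaction mixture 10 min before template addition; after 1 h incubation ONPG added and β-galactosidase activity read at 420 nm.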

Escherichia coli [3] = test: In vitro antibacterial activity against Escherichia coli ATCC 25922; outline: as §1
Escherichia coli [4] = test: In vitro antibacterial activity against Escherichia coli MG1655; outline: as §1
Klebsiella pneumoniae = test: In vitro antibacterial activity against Klebsiella pneumoniae […]; outline: as §1
Pseudomonas aeruginosa = test: In vitro antibacterial activity against Pseudomonas aeruginosa PA013; outline: as §1
Staphylococcus aureus = test: In vitro antibacterial activity against Staphylococcus aureus ATCC 25293; outline: as §1
Streptococcus pneumoniae = test: In vitro antibacterial activity against Streptococcus pneumoniae VSPN1005; outline: as §1
Mus musculus = test: In vivo efficacy in Escherichia coli murine septicemia model
Outline: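 Mice infected ip with approximately 1 × 10⁵ cfu E. coli ATCC25922; compound given iv at 1 and 5 h post-infection; survival followed for 7 days; ED₅₀ calculated by non-linear regression.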

Row | MIC (Enterobacter cloacae) [µg/mL] | MIC (Escherichia coli [1]) [µg/mL] | IC50 (Escherichia coli [2]) [µM] | MIC (Escherichia coli [3]) [µg/mL] | MIC (Escherichia coli [4]) [µg/mL] | MIC (Klebsiella pneumoniae) [µg/mL] | MIC (Pseudomonas aeruginosa) [µg/mL] | MIC (Staphylococcus aureus) [µg/mL] | MIC (Streptococcus pneumoniae) [µg/mL] | SMILES | ED50 (Mus musculus) [mg/kg]
1 | 128 (≈ 516 µM) | 32 (≈ 129 µM) | 23.4 | 128 (≈ 516 µM) | 128 (≈ 516 µM) | 64 (≈ 258 µM) | > 512 | 512 (≈ 2060 µM) |  | CN(CC(=O)O)NC(=O)C[C@H](N)C[C@H](O)CN | 
2 | > 256 | > 256 | > 80 | > 256 | > 256 | > 256 | > 256 | > 256 |  | CN(CC(=O)O)NC(=O)C[C@H](N)C[C@@H](O)CNC(N)=O | 
3 | 8 (≈ 32.2 µM) | 2 (≈ 8.06 µM) | 1 | 4 (≈ 16.1 µM) | 4 (≈ 16.1 µM) | 2 (≈ 8.06 µM) | 32 (≈ 129 µM) | 32 (≈ 129 µM) | 32 (≈ 129 µM) | CN(CC(=O)O)NC(=O)C[C@H](N)C[C@@H](O)CN [NEGAMYCIN] | 5.1
4 | > 256 | > 256 | > 80 | > 256 | > 256 | > 256 | > 256 | > 256 | > 256 | CN(CC(=O)O)NC(=O)C[C@H](N)CC(O)CN1CC[C@@H](N)C1 (some centres undefined) | 
5 | > 256 | > 256 | > 80 | > 256 | > 256 | > 256 | > 256 | > 256 | > 256 | CN(CC(=O)O)NC(=O)C[C@H](N)C[C@H](O)CCN | 
6 | 16 (≈ 57.9 µM) | 4 (≈ 14.5 µM) | 4.5 | 16 (≈ 57.9 µM) | 8 (≈ 29 µM) | 8 (≈ 29 µM) | 128 (≈ 463 µM) | > 256 |  | CCNC[C@H](O)C[C@@H](N)CC(=O)NN(C)CC(=O)O | 
7 | > 256 | > 256 | 20.3 | > 256 | > 256 | > 256 | > 256 | > 256 | > 256 | CCCNC[C@H](O)C[C@@H](N)CC(=O)NN(C)CC(=O)O | 
8 | > 256 | 128 (≈ 441 µM) | > 80 | > 256 | > 256 | > 256 | > 256 | > 256 |  | CN(CC(=O)O)NC(=O)C[C@H](N)C[C@@H](O)CN=C(N)N | 
9 | 16 (≈ 61 µM) | 4 (≈ 15.2 µM) | 2.3 | 16 (≈ 61 µM) | 8 (≈ 30.5 µM) | 4 (≈ 15.2 µM) | 128 (≈ 488 µM) | 128 (≈ 488 µM) | 256 (≈ 976 µM) | CNC[C@H](O)C[C@@H](N)CC(=O)NN(C)CC(=O)O | 16.3
10 | > 256 | > 256 | > 80 | > 256 | > 256 | > 256 | > 256 | > 256 | > 256 | CN(CC(=O)O)NC(=O)C[C@H](N)C[C@@H](O)CCN | 
11 | > 256 | > 256 | > 80 | > 256 | > 256 | > 256 | > 256 | > 256 | > 256 | CN(CC(=O)O)NC(=O)C[C@H](N)CC(O)CN1CC[C@H](N)C1 (some centres undefined) | 

Further lines, the compound ahead of its results:

Row | SMILES | MIC (Enterobacter cloacae) [µg/mL] | MIC (Escherichia coli [1]) [µg/mL] | IC50 (Escherichia coli [2]) [µM] | MIC (Escherichia coli [3]) [µg/mL] | MIC (Escherichia coli [4]) [µg/mL] | MIC (Klebsiella pneumoniae) [µg/mL] | MIC (Pseudomonas aeruginosa) [µg/mL] | MIC (Staphylococcus aureus) [µg/mL] | MIC (Streptococcus pneumoniae) [µg/mL] | ED50 (Mus musculus) [mg/kg]
12 | CN(CC(=O)O)NC(=O)C[C@H](N)C[C@@H](O)CNCc1ccccc1 | 64 (≈ 189 µM) | 16 (≈ 47.3 µM) | 0.8 | 64 (≈ 189 µM) | 32 (≈ 94.6 µM) | 32 (≈ 94.6 µM) | > 128 | > 128 | 128 (≈ 378 µM) | 
13 | NC[C@H](O)C[C@@H](N)CC(=O)NN1CCC[C@@H]1C(=O)O | > 256 | > 256 | > 80 | > 256 | > 256 | > 256 | > 256 | > 256 | > 256 | 
14 | CN(CC(=O)O)NC(=O)C[C@H](N)CC(O)CN1CCNCC1 (some centres undefined) | > 256 | > 256 | > 80 | > 256 | > 256 | > 256 | > 256 | > 256 | > 256 | 
15 | CC(C)C[C@H](N)C(=O)NC[C@H](O)C[C@@H](N)CC(=O)NN(C)CC(=O)O | 16 (≈ 44.3 µM) | 8 (≈ 22.1 µM) | 3.5 | 16 (≈ 44.3 µM) | 16 (≈ 44.3 µM) | 32 (≈ 88.5 µM) | 64 (≈ 177 µM) | 256 (≈ 708 µM) |  | 
16 | CN(CC(=O)O)NC(=O)C[C@H](N)CC(O)CN1CCOCC1 (some centres undefined) | > 256 | > 256 | > 80 | > 256 | > 256 | > 256 | > 256 | > 256 | > 256 | 
17 | NC[C@H](O)C[C@@H](N)CC(=O)NOCC(=O)O | > 256 | > 256 | > 80 | > 256 | > 256 | > 256 | > 256 | > 256 | > 256 | 
18 | CN(Cc1nn[nH]n1)NC(=O)C[C@H](N)C[C@@H](O)CN | > 256 | > 256 | > 80 | > 256 | > 256 | > 256 | > 256 | > 256 | > 256 | 
19 | NC[C@H](O)C[C@@H](N)CC(=O)NN1CCC[C@H]1C(=O)O | > 256 | > 256 | > 80 | > 256 | > 256 | > 256 | > 256 | > 256 | > 256 | 
20 | CC(ONC(=O)C[C@H](N)C[C@@H](O)CN)C(=O)O (some centres undefined) | > 256 | > 256 | > 80 | > 256 | > 256 | > 256 | > 256 | > 256 | > 256 | 
21 | CN(CP(=O)(O)O)NC(=O)C[C@H](N)C[C@@H](O)CN | > 256 | > 256 | > 80 | > 256 | > 256 | > 256 | > 256 | > 256 | > 256 | 
22 | CC(C)CCCNC[C@H](O)C[C@@H](N)CC(=O)NN(C)CC(=O)O | > 256 | > 256 | > 80 | > 256 | > 256 | > 256 | > 256 | > 256 | > 256 | 
23 | CN(CP(C)(=O)O)NC(=O)C[C@H](N)C[C@@H](O)CN | > 256 | > 256 | > 80 | > 256 | > 256 | > 256 | > 256 | > 256 | > 256 | 
